Laboratory results: PubChem BioAssay AID652011 (Sanford-Burnham Center for Chemical Genomics, 2013)

Each compound was assayed against Hypoxia-inducible factor 1-alpha (Homo sapiens) (UniProt Q16665) (assay: HIF-1a and HIF-2a reporter inhibitors, SAR follow-up, cell-based, luminescence, MIAPaCa-2, 786-0, panel (AID 652011)). Settings: MIAPaCa-2/PANC HIF reporter, luciferase luminescence, desferoxamine, overnight, HIF1a, run 1; at 99 µM (top of the series).
Outline: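 Probe or stimulus – desferoxamine stimulus · Times – overnight compound incubation at 37 °C, 10 min reagent · Doses – compounds from 10 mM and 0.3125 mM stocks, 1% DMSO final · Technique – luminescence, One-Glo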

Chain of Hypoxia-inducible factor 1-alpha (Homo sapiens) (Q16665 whole entry, looked up): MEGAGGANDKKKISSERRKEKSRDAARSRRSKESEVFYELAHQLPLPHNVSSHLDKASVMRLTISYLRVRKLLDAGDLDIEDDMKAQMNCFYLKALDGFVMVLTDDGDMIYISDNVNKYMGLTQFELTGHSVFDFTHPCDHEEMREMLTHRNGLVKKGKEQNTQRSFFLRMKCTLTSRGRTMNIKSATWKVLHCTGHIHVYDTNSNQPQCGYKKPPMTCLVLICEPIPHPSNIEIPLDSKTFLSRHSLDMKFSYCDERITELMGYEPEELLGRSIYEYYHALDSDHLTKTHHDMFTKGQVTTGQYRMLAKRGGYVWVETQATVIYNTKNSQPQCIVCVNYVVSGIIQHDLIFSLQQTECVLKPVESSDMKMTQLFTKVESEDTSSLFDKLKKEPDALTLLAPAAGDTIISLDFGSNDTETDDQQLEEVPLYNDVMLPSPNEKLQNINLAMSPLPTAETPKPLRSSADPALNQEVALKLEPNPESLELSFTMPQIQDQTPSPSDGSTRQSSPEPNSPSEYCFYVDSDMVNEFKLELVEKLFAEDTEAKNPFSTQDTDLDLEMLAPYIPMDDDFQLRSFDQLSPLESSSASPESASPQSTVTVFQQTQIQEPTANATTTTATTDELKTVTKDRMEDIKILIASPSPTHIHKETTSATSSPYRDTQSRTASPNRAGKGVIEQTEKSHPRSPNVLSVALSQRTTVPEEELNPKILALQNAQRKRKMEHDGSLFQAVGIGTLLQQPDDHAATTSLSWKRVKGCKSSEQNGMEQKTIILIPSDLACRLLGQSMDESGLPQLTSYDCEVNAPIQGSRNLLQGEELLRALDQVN

First: CC(C)(C)c1ccc(-c2noc(CCC(=O)NCC3CCCO3)n2)cc1 (stereo unspecified)
Second: CC(C)(C)c1ccc(-c2noc(CCC(=O)NC3CCC3)n2)cc1
The inhibition of the first is lower: -24.5% for the first, 31.6% for the second.

Compared with `CCOc1ccc(-c2noc(CCC(=O)O)n2)cc1`, `CCOc1ccc(-c2noc(CCC(=O)NC)n2)cc1` is lower in inhibition: 73.4% for the first, -41.9% for the second.

Going from `CCCCc1ccc(-c2noc(CCC(=O)NC(C)(C)C)n2)cc1` to `CC(C)NC(=O)CCc1nc(-c2ccc(C(C)(C)C)cc2)no1`, the inhibition falls from 86.1% to 17.3%.

Going from `CC(C)(C)c1ccc(-c2noc(CCC(=O)NC3CC3)n2)cc1` to `O=C(CCc1nc(-c2ccccc2)no1)NC1CC1`, the inhibition rises from -50.8% to -33.5%.

Going from `CCC(C)NC(=O)CCc1nc(-c2ccccc2)no1` (stereo unspecified) to `CCNC(=O)CCc1nc(-c2ccc(C(C)C)cc2)no1`, the inhibition rises from -33.5% to -33%.

Compound `CC(C)(C)c1ccc(-c2noc(CCC(=O)Nc3cccc([N+](=O)[O-])c3)n2)cc1` has an inhibition of 96.4%.
